Only some compounds are listed: those with a hit (about 2.9% of all), similar ones and a draw of the others.
dFosB activator: mouse delta FosB homodimer activation. P13346. purified delta FosB, TAMRA-CDK5 oligo fluorescence polarization; percent of positive-control signal above neutral wells. activation, % at 25 µM. hit rate 0.99% among 340,000;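 active means mean activation above about 17%, with every replicate also reaching it, limit read from the data, passing the limit was not always enough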
Target sequence (P13346 whole entry, looked up): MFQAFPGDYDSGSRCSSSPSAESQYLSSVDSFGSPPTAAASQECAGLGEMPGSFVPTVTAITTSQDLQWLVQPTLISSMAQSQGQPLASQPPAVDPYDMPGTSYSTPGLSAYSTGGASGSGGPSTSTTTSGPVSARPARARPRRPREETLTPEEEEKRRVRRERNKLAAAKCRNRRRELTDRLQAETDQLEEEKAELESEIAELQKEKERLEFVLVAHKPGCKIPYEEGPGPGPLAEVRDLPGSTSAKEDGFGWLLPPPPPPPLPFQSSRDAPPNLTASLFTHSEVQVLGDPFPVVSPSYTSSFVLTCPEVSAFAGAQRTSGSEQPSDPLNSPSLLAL
Cneo AK release: causes C. neoformans cell lysis; adenylate kinase release luminescence, 4 h; normalised: neutral wells 0, clomiphene wells 100; lysis activity, % at 15 µM; hit rate 0.2% among 360,000;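 active means mean lysis activity across replicates of at least 80%, whatever share of replicates individually reach that level; inactive means mean lysis activity below 80%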
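Signal: Adenylate kinase release luminescence | Assay system: Log-phase Cryptococcus neoformans yeast cells | Input: Cells at 5 × 10^6 per mL | Buffer or medium: Fresh YPD growth medium | Compound: Single dose | Schedule: Static 4 h at 37 °C with compound, 1 h detection | Controls: Clomiphene | Read-out: Luminescence rise reflecting yeast cell lysis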
GSIS activator: GLuc luminescence reporter in INS-1E cells, primary screen for activators of glucose-dependent secretion of insulin. AID 743287. activation, % at 16.6 µM. hit rate 0.61% among 370,000. INS-1E GLuc reporter insulin secretion, 2-3 h;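 active means lowest replicate activation of at least 40%, so every replicate reaches that level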;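 further: 0% = median of neutral control wells and 100% = median of IBMX positive control wells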
HIV Env fusion: inhibitors of HIV Env-mediated cell fusion | HeLa-JRFL Env/CEM21 cell fusion, luciferase | hit rate 1.1% among 360,000 | inhibition, % at 12.3 µM | AID 651610;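 active means mean replicate inhibition score of at least 50 and every replicate individually at or above 50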;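 further: 0% = plate neutral controls and 100% = maraviroc near 300 nM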
CDK5 inh: inhibitors of human CDK5/p35 kinase; hit rate 0.01% among 330,000; inhibition, % at 10 µM; Recombinant CDK5/p35, ADP-Glo luminescence, 60 min;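 active means highest replicate inhibition of at least 50% and at least 75% of replicates reaching 50%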;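 further: plate controls were DMSO neutral control for no effect and GW8510 at 10 µM for full effect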
PAX8 inh HTS: lowers PAX8-driven luciferase in RMG-I cells | hit rate 1.2% among 360,000 | RMG-I TPO-luciferase reporter, SteadyGlo, 24 h | inhibition, % at 12.6 µM;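 active means mean replicate inhibition at least 60% with every replicate also reaching 60%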;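 further: luciferase light reporting Pax8 driven TPO promoter activity; plate controls were median of neutral control wells for no effect and mitoxantrone controls for full effect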
Numbers without * were called inactive; ? = inconclusive; . = no result given; ! = not confirmed by another sample; [ ] = another dose, or the depositor's remark.

SMILES | dFosB activator | Cneo AK release | GSIS activator | HIV Env fusion | CDK5 inh | PAX8 inh HTS
Cc1nc(CSc2nnc(C)s2)cs1 | -8 | . | 0 | . | . | 85*
O=C(Nc1cccc(F)c1)c1cc(S(=O)(=O)N2CCC(C(=O)O)CC2)ccc1F | 0 | -2 | . | 77* | -5 | .
C[C@@H]1CCCCO[C@H](CN(C)CC2CCCCC2)[C@H](C)CN([C@@H](C)CO)C(=O)c2cc(NC(=O)Nc3ccc(F)cc3)ccc2O1 | . | 4 | -21 | 1[16.7 µM] | . | 8
CC(C)NC(=O)Nc1ccc2c(c1)CC(=O)N([C@@H](C)CO)C[C@H](C)[C@@H](CN(C)Cc1ccc(C(=O)O)cc1)O2 | . | -1 | 4 | . | . | -5
CC1CCN(C(=O)CSc2nc(=O)n3cc(Cl)ccc3n2)CC1 | -9 | . | 78* | 3 | 0 | -13
CC[C@H](C)[C@@H]1NC(=O)[C@@H](CC(C)C)NC(=O)[C@H](C(C)C)NC(=O)[C@H]2CSSC[C@H](NC1=O)C(=O)N2 | . | 0 | 7 | 69* | . | 116*
C[C@H]1CN([C@@H](C)CO)S(=O)(=O)c2ccc(C3=CCCC3)cc2O[C@H]1CN(C)Cc1ccccc1 | . | 13 | -10 | 57*[16.7 µM] | . | .
CCOc1ccc(-n2c(-c3ccc(Cl)cc3)c[n+]3c2SCC3)cc1 | -4 | . | -60 | -3 | -3 | 86*
CCS(=O)(=O)N1CC(=O)N2[C@H](CO)[C@@H](c3ccc(-c4ccccc4F)cc3)[C@@H]2C1 | . | . | -5 | . | . | 11
COc1ccc(OC)c(C2(O)CSC(=Nc3cccnc3)N2Cc2ccco2)c1 (stereo not given) | -2 | -1 | . | 22 | 0 | 13
COC(=O)C1=C(N)Oc2cc(N(C)C)ccc2C1c1ccccc1OC (stereo not given) | -4 | 9 | . | 61* | 0 | .
C[C@@H]1CCCCO[C@@H](CN(C)Cc2ccc(Cl)c(Cl)c2)[C@@H](C)CN([C@H](C)CO)C(=O)c2cc(NC(=O)CCC(F)(F)F)ccc2O1 | . | -1 | -19 | -51 | . | 67*!
CCn1c(=S)sc2c(=O)n(CC(=O)Nc3ccc(Cl)cc3)c(C)nc21 | ? | -1 | -9 | 1 | -1 | -1
CCCC(=O)Nc1ccc2c(c1)C(=O)N(C)[C@@H]1CC[C@@H](CC(=O)N3CCCCC3)O[C@@H]1CO2 | . | 0 | 0 | . | . | -18
COc1ccccc1NC(=O)N[C@H]1CC[C@H](CC(=O)N[C@H](C)c2ccccc2)O[C@H]1CO | . | -7 | -14 | -2[16.7 µM] | . | -5
CC(=O)N1[C@@H](CO)[C@H](c2ccccc2)C12CN(C(=O)c1ccccc1)C2 | . | . | 7 | . | . | .
CCCNC(=O)[C@H]1[C@H](CO)[C@H]2Cn3c(ccc(C4=CCCCC4)c3=O)[C@@H]1N2 | . | 12 | 17 | . | . | -8
CCCCN1CC(=O)N2[C@H]3c4ccccc4OC[C@@H]3[C@H](c3ccccc3)[C@]2(C)C1=O | -4 | 1 | -14 | 83* | 2 | 6
COc1ccccc1C#Cc1ccc2c(c1)[C@@H]1[C@@H](CCN1C(=O)CN1CCOCC1)[C@@H](CO)N2 | . | -21 | -6 | . | . | 17
O=C(NN=C(c1ccccc1)c1ccccn1)c1ccccc1 | -28 | . | . | 53 | 0 | 77*
Cc1cc(C)c(C(=O)/C=C/c2cccc3ccccc23)c(=O)[nH]1 | 0 | . | 6 | 11 | -1 | 99*
CCOC(=O)c1c(N)sc2c(OCC)c(Br)ccc12 | -7 | 1 | -8 | . | 0 | .
CC[C@@]12C(=O)N(c3ccccc3)C(=O)N1[C@H](c1ccc(OC)cc1)[C@@H]1C(=O)N(C(C)(C)C)C(=O)[C@@H]12 | -8 | 1 | . | 73* | 0 | -32
O=C(CCS(=O)(=O)c1ccccc1)Nc1nncs1 | 3 | 0 | 21 | -1 | 3 | 67*
CC(C)(C)c1ccc(-n2nc(C(N)=O)c(O)cc2=O)cc1 | -3 | -15 | -1 | 8 | 0 | 38
SMILES | dFosB activator | Cneo AK release | GSIS activator | HIV Env fusion | CDK5 inh | PAX8 inh HTS
COc1cccc(NC(=O)Nc2nc(SC)ns2)c1 | -1 | -2 | -16 | -36 | 2 | -244
CCc1nc2c(OCc3ccc(C(F)(F)F)cc3)cccn2c1N(C)C(=O)c1ccco1 | . | 1 | -12 | 57* | . | 14
Cc1ccc(S(=O)(=O)NC[C@@H]2CC[C@@H]3[C@@H](CN3C(=O)CN(C)C)O2)cc1 | . | . | . | -33[16.7 µM] | . | 5
C[C@H]1CN([C@@H](C)CO)C(=O)c2c(c3ccccc3n2C)-c2ccccc2CO[C@@H]1CN(C)S(=O)(=O)c1ccccc1F | . | -1 | 11 | 17[16.7 µM] | . | 74*
COc1ccc(NC(=O)N(C)C[C@@H]2Oc3c(NS(=O)(=O)c4ccc(F)cc4)cccc3C(=O)N([C@H](C)CO)C[C@@H]2C)cc1 | . | -2 | -23 | -112[16.7 µM] | . | -1
CCCN(C)C[C@H]1Oc2ncc(C#CCN(C)C)cc2C(=O)N([C@@H](C)CO)C[C@H]1C | . | 5 | 13 | 13[16.7 µM] | . | .
COc1ccc(CNC(=O)N(C)C[C@@H]2OCc3ccccc3-c3c(n(C)c4ccccc34)C(=O)N([C@@H](C)CO)C[C@H]2C)cc1 | . | -4 | -8 | 38[16.7 µM] | . | 2
CC(C)C(N)c1csc(NC(=O)Nc2cccc(C(F)(F)F)c2)n1 (stereo not given) | . | 0 | -31 | -7 | . | 40
O=C(c1ccc(F)cc1)N1CC(=O)N2[C@@H](CO)[C@@H](c3ccc(-c4cccnc4)cc3)[C@@H]2C1 | . | . | 13 | . | . | -2
O=C(Nc1ccc(N2CCCC2)cc1)c1ccccc1[N+](=O)[O-] | 25* | -1 | -5 | -13 | 2 | -6
O=[N+]([O-])c1cnc(Sc2ccncn2)c([N+](=O)[O-])c1 | . | 3 | . | -3 | . | -2
C[C@@H]1CN([C@H](C)CO)S(=O)(=O)c2ccc(C3=CCCCC3)cc2O[C@@H]1CN(C)Cc1cncnc1 | . | 0 | -6 | 8[16.7 µM] | . | .
CN(C)CCC(=O)N1C/C(=C/c2ccccc2)C(=O)/C(=C\c2ccccc2)C1 | -8 | . | -10 | 75* | -3 | .
O=C(C[C@H]1CC[C@@H]2[C@H](COC[C@@H](O)CN2S(=O)(=O)c2cccc(F)c2)O1)Nc1ccc(-c2ccccc2)cc1 | . | 1 | -13 | . | . | 72*
COc1ccc(/C=N/NC(=O)CCOc2ccccc2C)cc1OC | -4 | . | 53* | 13 | -3 | 1
CNc1cc(C)nc(-n2nc(C)cc2C)n1 | 2 | 16 | . | . | 0 | .
COC(=O)C1=C(C)N(Cc2cccc(C(F)(F)F)c2)C(=NCC2CC2)NC1c1cccc(C(F)(F)F)c1 (stereo not given) | . | . | 420* | 7 | . | 89*
Cc1cccc(C(=O)N[C@H](C(=O)Nc2ncc(C)s2)C(C)C)c1 | 2 | . | -22 | -324 | 1 | 70*
C[C@@H]1CN([C@@H](C)CO)S(=O)(=O)c2ccc(-c3ccncc3)cc2O[C@H]1CN(C)C(=O)CC1CC1 | . | 9 | 0 | -13[16.7 µM] | . | .
C[C@H]1CN([C@@H](C)CO)C(=O)c2cc(NS(=O)(=O)c3ccc(F)cc3)ccc2O[C@H]1CN(C)S(C)(=O)=O | . | . | -4 | -44[16.7 µM] | . | .
COc1ccc(NC(=O)COc2ccc(/C=N/NC(=O)c3cccnc3)cc2OC)cc1 | -11 | . | 2 | -1 | -1 | 7
S=c1[nH]nc(-c2cccc(Cl)c2)n1/N=C/c1ccc(-c2ccccc2Br)o1 | 42* | 0 | 8 | 2 | 0 | 3

Assay outcomes (PubChem BioAssay)
